Results on 15 compounds are retold here after ChEMBL document CHEMBL4251752, “Integrated Strategy for Lead Optimization Based on Fragment Growing: The Diversity-Oriented-Target-Focused-Synthesis Approach” (J Med Chem, 2018).

Molecules are shown by their SMILES.

The target of experiment [1] is T1, Bromodomain-containing protein 4 (Homo sapiens, UniProt O60885). Put plainly: Inhibition of TEV cleavage site-fused-GST tagged BRD4(BD1) (unknown origin) using SGRGK(Ac)CGK(Ac)-GLGK(Ac)GGAK(Ac)RHRKVG-peptide after 3 hrs by HTRF assay. In a few lines: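 GST-BRD4(BD1) purified on glutathione resin and by size exclusion; tetra-acetylated H4 peptide as ligand. Buffer 50 mM HEPES pH 7.5, 400 mM KF, 0.1% BSA, 0.5% DMSO final; 3 h at room temperature.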

For experiment [2], the target named is T1, Bromodomain-containing protein 4. Put plainly: Binding affinity to TEV cleavage site-fused-His-tagged BRD4(BD1) (unknown origin) by isothermal-titration calorimetry. In a few lines:
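BRD4(BD1) with His-tag cleaved by TEV, DTT removed, dialysed into 10 mM HEPES pH 7.5, 150 mM NaCl; compounds diluted in the final dialysate. Reverse titration (protein in syringe, ligand in cell), 13 injections at 15 or 25 °C, in triplicate. Data fitted to a one-site model for KD and ΔH; ΔG and TΔS derived from these.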

The target is the same in experiment [3]. Put plainly: Binding affinity to TEV cleavage site-fused-His-tagged BRD4(BD1) (unknown origin) assessed as change in melting temperature at 10 uM by RT-PCR based thermal shift assay. In a few lines: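 His-tag removed by TEV cleavage before use; protein 2 μM final, compound 10 μM final (0.1% or 0.5% DMSO), thermal shift dye 1:1000, in 10 mM HEPES pH 7.5, 500 mM NaCl. After 1 min equilibration at 25 °C, heated 25–70 °C in 0.5 °C steps (25 s each); Tm from fluorescence melt curves, run in triplicate; ΔTm reported.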

A word on the IC50: it is the concentration that inhibits the measured activity by half. High values mean weaker potency in that assay, low ones greater potency in that assay. In the case of `CCn1cnc2c1c(=O)[nH]c(=O)n2Cc1ccc(CNS(=O)(=O)c2cc(-c3ccno3)ccc2C)cc1`, it took 1.26 µM to reach half-maximal inhibition in experiment [1] (IC50).
In the case of `CCn1cnc2c1c(=O)[nH]c(=O)n2Cc1ccc(CNS(=O)(=O)CCN2CCOCC2)cc1`, it took 5.01 µM to reach half-maximal inhibition in experiment [1] (IC50). Against the preceding compound, the IC50 is about 4-fold higher.
One may read the Kd as the constant that tells how readily two partners part at equilibrium. What is called ΔTm is the shift of the melting midpoint relative to a reference. As for `CCn1cnc2c1c(=O)[nH]c(=O)n2Cc1ccc(CNS(=O)(=O)c2ccc3c(c2)CCC(=O)N3)cc1`, binding in experiment [2] was put at a Kd of 0.31 µM. Besides, the IC50 in experiment [1] is 0.398 µM. Further, the ΔTm in experiment [3] was determined as 3 °C.
Take `CCn1cnc2c1c(=O)[nH]c(=O)n2Cc1ccc(CNS(=O)(=O)CCc2ccccc2)cc1`: the midpoint of inhibition in experiment [1], the IC50, lay at 1.58 µM.
Consider `CCn1cnc2c1c(=O)[nH]c(=O)n2Cc1ccc(CNS(=O)(=O)c2cccc(-c3ccccc3)c2)cc1`, for which, in experiment [2], binding was characterised by a dissociation constant (Kd) of 0.89 µM. This compound also gave a 50% inhibitory concentration (IC50) in experiment [1] of 0.501 µM. The ΔTm in experiment [3] stood at 3.25 °C.
For `CCn1cnc2c1c(=O)[nH]c(=O)n2Cc1ccc(CNS(=O)(=O)c2ccc(OC)cc2)cc1`, the affinity in experiment [2], expressed as Kd, was 0.54 µM. 0.794 µM corresponded to half-maximal inhibition in experiment [1] (IC50). The ΔTm in experiment [3] was 2.63 °C.
In the case of `CCn1cnc2c1c(=O)[nH]c(=O)n2Cc1ccc(CNS(=O)(=O)c2ccc(Oc3ccccc3)cc2)cc1`, the Kd in experiment [2] was determined as 0.36 µM. This compound gave an IC50 in experiment [1] of 0.316 µM. The ΔTm in experiment [3] is 3.13 °C.
In the same order, the values of `CCn1cnc2c1c(=O)[nH]c(=O)n2Cc1ccc(CNS(=O)(=O)c2ccc(C)cc2)cc1` are 0.77 µM, 0.631 µM and 3 °C.
On to `CCn1cnc2c1c(=O)[nH]c(=O)n2Cc1ccc(CNS(=O)(=O)c2ccc3c(c2)CCCC(=O)N3)cc1`, for which binding in experiment [2] was characterised by a dissociation constant (Kd) of 0.19 µM. Further, the ΔTm in experiment [3] turned out to be 3.88 °C.
As for `CCn1cnc2c1c(=O)[nH]c(=O)n2Cc1ccc(CNS(=O)(=O)c2ccc3c(c2)n(C)c(=O)n3C)cc1`, binding in experiment [2] was put at a Kd of 0.86 µM. Moreover, the IC50 in experiment [1] was 0.794 µM. For the same compound, the ΔTm in experiment [3] was 2.13 °C.
Taken in the same sequence, the figures for `CCn1cnc2c1c(=O)[nH]c(=O)n2Cc1ccc(CNS(=O)(=O)c2cnn(-c3ccccc3)c2)cc1` were 0.41 µM, 0.501 µM and 3.38 °C.
Turning to `CCn1cnc2c1c(=O)[nH]c(=O)n2Cc1ccc(CNS(=O)(=O)c2ccc(-c3ccccc3)cc2)cc1`, the IC50 in experiment [1] was 0.398 µM. Besides, the ΔTm in experiment [3] came to 1.5 °C.
In experiment [1], `CCn1cnc2c1c(=O)[nH]c(=O)n2Cc1ccc(CN)cc1` gave an IC50 of 25.1 µM.
Consider `CCn1cnc2c1c(=O)[nH]c(=O)n2Cc1ccc(CNS(=O)(=O)c2ccc(OCc3ccccc3)cc2)cc1`, for which the affinity in experiment [2], expressed as Kd, was 0.59 µM. The IC50 in experiment [1] was 0.631 µM. In experiment [3], the ΔTm stood at 3.5 °C.
For `CCn1cnc2c1c(=O)[nH]c(=O)n2Cc1ccc(CNS(=O)(=O)c2ccc3oncc3c2)cc1`, half-maximal inhibition in experiment [1] (IC50) was put at 2 µM.
